Laboratory results published in ChEMBL document CHEMBL1136729, “Synthesis of 3'- and 5'-nitrooxy pyrimidine nucleoside nitrate esters: "nitric oxide donor" agents for evaluation as anticancer and antiviral agents” (J Med Chem, 2003).
Values after ≈ are worked out from the molar mass of the structure shown.

Columns and labels:
[1] = (§1) In vitro cell cytotoxicity against EMT-6 cell lines; type: functional; conditions: Mus musculus, EMT6
How it was run: (§2)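 MTT assay. KBALB, KBALB-STK, 143B and 143B-LTK cells were grown in DMEM with 10% FBS; EMT-6 cells in Waymouth medium with 12.5% FBS. Cells were seeded at 8 × 10² per well and grown 24 h. Compound in DMEM was added for 3 days at 37 °C in 5% CO2, followed by MTT for 4 h, DMSO solubilisation and blank-corrected A540. CC50 is the concentration cutting A540 to 50% of control, mean of n = 6.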

KBALB cell line = test: In vitro cell cytotoxicity against KBALB cell line (transformed fibroblast sarcoma cell line); type: functional; conditions: Mus musculus; how it was run: as §2
KBALB-STK = test: In vitro cell cytotoxicity against KBALB-STK cell lines expressed in HSV-1 TK; type: functional; conditions: Mus musculus; how it was run: as §2
[2] = Compound was tested for in vitro nitric oxide release in the presence of 18 mM L-cysteine at 1 h; type: functional
How it was run: (§3)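 Compound (2 mM stock in 0.1 M phosphate buffer pH 7.4) was mixed 1:1 with freshly made 36 mM L-cysteine in the same buffer and incubated at 37 °C for 1 or 16 h without air. The mixture was exposed to air for 10 min, then Griess reagent was added. A540 was read after 10 min. Nitrite was calculated from a 0–60 μM sodium nitrite standard curve, n = 3.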

Human respirovirus 3 = test: Antiviral activity against parainfluenza-3 virus; type: functional, organism-based
Sindbis virus = test: Antiviral activity against sindbus virus; type: functional, organism-based
143B [3] = test: In vitro cell cytotoxicity against 143B-LTK cell lines expressed in HSV-1 TK; type: functional; conditions: Homo sapiens; how it was run: as §2
Rattus norvegicus [4] = organism: Rattus norvegicus; test: Compound was tested for in vitro nitric oxide release in the presence of rat serum at 16 h; type: functional
How it was run: (§4)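 Compound (1 × 10⁻² M stock) was mixed 1:9 with filtered rat serum. It was incubated at 37 °C for 1 or 16 h with 0.2 U/mL Aspergillus nitrate reductase, 50 mM HEPES, 5 μM FAD and 0.1 mM NADPH. Leftover NADPH was removed with lactate dehydrogenase plus pyruvate over 10 min. Griess reagent was added and A540 read after 10 min at 25 °C. % NO release came from a nitrite standard curve, n = 3.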

Rattus norvegicus [5] = organism: Rattus norvegicus; test: Compound was tested for in vitro nitric oxide release in the presence of rat serum at 1 h; type: functional; how it was run: as §4
[6] = system: Mammalian orthoreovirus 1; test: Antiviral activity against reovirus-1; type: functional, organism-based
143B [7] = test: In vitro cell cytotoxicity against 143-B cell lines (Human osteosarcoma cell line); type: functional; how it was run: as §2
Coxsackievirus B4 = test: Antiviral activity against coxsackie B4 virus; type: functional, organism-based; conditions: Enterovirus B
[8] = system: Respiratory syncytial virus; test: Antiviral activity against respiratory syncytial virus in Hela cell cultures; type: functional, organism-based; conditions: human respiratory syncytial virus
[9] = Compound was tested for in vitro nitric oxide release in the presence of 18 mM L-cysteine at 16 h; type: functional; how it was run: as §3
Punta Toro virus = test: (§5) Antiviral activity against Punta toro virus in vero cell cultures; type: functional, organism-based
[10] = Compound was tested for in vitro nitric oxide release in the presence of 18 mM L-cysteine at 16h; type: functional; how it was run: as §3
Monkey = test: as §5; type: functional, organism-based, Chlorocebus sabaeus; conditions: Cercopithecidae
EMT6 = test: as §1; type: functional; conditions: Mus musculus; how it was run: as §2
Human alphaherpesvirus 2 [11] = test: (§6) Inhibitory activity against herpes simplex virus […]; type: functional, organism-based
Human alphaherpesvirus 1 [12] = test: as §6; type: functional, organism-based
Vaccinia virus = test: Inhibitory activity against vaccinia virus; type: functional, organism-based; conditions: Orthopoxvirus vaccinia
Human alphaherpesvirus 1 [13] = test: Inhibitory activity against HSV-1; type: functional, organism-based
Human alphaherpesvirus 2 [14] = test: Inhibitory activity against HSV-2; type: functional, organism-based

Row | SMILES | CC50 (KBALB cell line) [µM] | CC50 (KBALB-STK) [µM] | NO release [2] [%] | CC50 (143B [3]) [µM] | NO release (Rattus norvegicus [4]) [%] | NO release (Rattus norvegicus [5]) [%] | CC50 (143B [7]) [µM] | NO release [9] [%] | also measured
1 | Cc1cn([C@H]2C[C@H](O)[C@@H](CO)O2)c(=O)[nH]c1=O [DOXRIBTIMINE] | 95 | 100 | – | – | – | – | – | – | CC50 [1]: 130 µM
2 | O=c1[nH]c(=O)n([C@H]2C[C@H](O[N+](=O)[O-])[C@@H](CO)O2)cc1F | 8 | 3.5 | 0 | 74 | 6.6 | 4 | 2.4 | 3.8 | CC50 [1]: 6.2 µM; IC50 (Human respirovirus 3): > 80 µg/mL; IC50 (Sindbis virus): > 80 µg/mL; IC50 [6]: > 80 µg/mL; IC50 (Coxsackievirus B4): > 80 µg/mL; IC50 [8]: > 80 µg/mL; IC50 (Punta Toro virus): > 80 µg/mL
3 | Cc1cn([C@H]2C[C@H](O[N+](=O)[O-])[C@@H](CO)O2)c(=O)nc1N | – | – | 3.8 | 1000 | 59.5 | 47.1 | – | 50.3 | –
4 | O=[N+]([O-])O[C@H]1CO[C@H]2[C@@H]1OC[C@H]2O[N+](=O)[O-] [ISOSORBIDE DINITRATE] | 970 | 650 | 3.5 | 700 | 2.6 | 1.9 | 600 | 24 | –
5 | Nc1ccn([C@H]2C[C@H](O[N+](=O)[O-])[C@@H](CO)O2)c(=O)n1 | – | – | 1.5 | 200 | 20.2 | 18.8 | – | 17.1 | –
6 | O=c1ccn([C@H]2C[C@H](O)[C@@H](CO[N+](=O)[O-])O2)c(=O)[nH]1 | 1000 | – | 5.4 | – | 4.4 | 2.9 | – | 59.9 | –
7 | O=c1[nH]c(=O)n([C@H]2C[C@H](O)[C@@H](CO)O2)cc1F [FLOXURIDINE] | – | – | – | 100 | – | – | 90 | – | –
8 | Cc1cn([C@H]2C[C@H](O)[C@@H](CO[N+](=O)[O-])O2)c(=O)[nH]c1=O | – | 300 | 5 | – | 4.8 | 3.6 | – | – | NO release [10]: 59.8%
9 | O=c1ccn([C@H]2C[C@H](O[N+](=O)[O-])[C@@H](CO)O2)c(=O)[nH]1 | – | – | 4.9 | 850 | 9 | 7.7 | – | – | IC50 (Human respirovirus 3): > 80 µg/mL; IC50 (Sindbis virus): > 80 µg/mL; IC50 (Monkey): > 80 µg/mL; IC50 [6]: > 80 µg/mL; IC50 (Coxsackievirus B4): > 80 µg/mL; IC50 [8]: > 80 µg/mL
10 | O=c1[nH]c(=O)n([C@H]2C[C@H](O)[C@@H](CO[N+](=O)[O-])O2)cc1I | 340 | 250 | 3.7 | 21 | 4.7 | 3.9 | 340 | 36.4 | –
11 | O=c1[nH]c(=O)n([C@H]2C[C@H](O[N+](=O)[O-])[C@@H](CO)O2)cc1I | 240 | 260 | 3.9 | 410 | 13.2 | 12.3 | 580 | 37.6 | CC50 (EMT6): 23 µM; IC50 (Human respirovirus 3): > 80 µg/mL; IC50 (Sindbis virus): > 80 µg/mL; IC50 (Monkey): > 80 µg/mL; IC50 (Human alphaherpesvirus 2 [11]): 48 µg/mL (≈ 120 µM); IC50 (Human alphaherpesvirus 1 [12]): 48 µg/mL (≈ 120 µM); IC50 [6]: > 80 µg/mL; IC50 (Vaccinia virus): 48 µg/mL (≈ 120 µM); IC50 (Coxsackievirus B4): > 80 µg/mL; IC50 [8]: > 80 µg/mL
12 | Cc1cn([C@H]2C[C@H](O[N+](=O)[O-])[C@@H](CO)O2)c(=O)[nH]c1=O | 1000 | 7000 | 4.9 | – | 7.4 | 7.4 | – | 53.6 | IC50 (Human respirovirus 3): > 80 µg/mL; IC50 (Sindbis virus): > 80 µg/mL; IC50 [6]: > 80 µg/mL; IC50 (Coxsackievirus B4): > 80 µg/mL; IC50 [8]: > 80 µg/mL; IC50 (Punta Toro virus): > 80 µg/mL
13 | O=c1[nH]c(=O)n([C@H]2C[C@H](O)[C@@H](CO)O2)cc1/C=C/I | – | – | – | – | – | – | – | – | IC50 (Human alphaherpesvirus 1 [13]): 0.0051 µg/mL (≈ 0.0134 µM); IC50 (Human alphaherpesvirus 2 [14]): 80 µg/mL (≈ 210 µM); IC50 (Vaccinia virus): 2.3 µg/mL (≈ 6.05 µM)
14 | O=c1[nH]c(=O)n([C@H]2C[C@H](O)[C@@H](CO)O2)cc1I [IDOXURIDINE] | 97 | 10 | – | 7400 | – | – | 7000 | – | CC50 [1]: 380 µM
15 | Nc1nc(=O)n([C@H]2C[C@H](O[N+](=O)[O-])[C@@H](CO)O2)cc1I | 1000 | 250 | 4 | 200 | 17.6 | 12.5 | 200 | 47.2 | CC50 (EMT6): 340 µM
